The source of these data is ChEMBL document CHEMBL1129519, “Optimal recognition of neutral endopeptidase and angiotensin-converting enzyme active sites by mercaptoacyldipeptides as a means to design potent dual inhibitors” (J Med Chem, 1996).

The structures appear in SMILES notation.

Test [1] concerns the target T1, Angiotensin-converting enzyme (Rattus norvegicus, UniProt P47820).
T1 sequence (P47820 whole entry): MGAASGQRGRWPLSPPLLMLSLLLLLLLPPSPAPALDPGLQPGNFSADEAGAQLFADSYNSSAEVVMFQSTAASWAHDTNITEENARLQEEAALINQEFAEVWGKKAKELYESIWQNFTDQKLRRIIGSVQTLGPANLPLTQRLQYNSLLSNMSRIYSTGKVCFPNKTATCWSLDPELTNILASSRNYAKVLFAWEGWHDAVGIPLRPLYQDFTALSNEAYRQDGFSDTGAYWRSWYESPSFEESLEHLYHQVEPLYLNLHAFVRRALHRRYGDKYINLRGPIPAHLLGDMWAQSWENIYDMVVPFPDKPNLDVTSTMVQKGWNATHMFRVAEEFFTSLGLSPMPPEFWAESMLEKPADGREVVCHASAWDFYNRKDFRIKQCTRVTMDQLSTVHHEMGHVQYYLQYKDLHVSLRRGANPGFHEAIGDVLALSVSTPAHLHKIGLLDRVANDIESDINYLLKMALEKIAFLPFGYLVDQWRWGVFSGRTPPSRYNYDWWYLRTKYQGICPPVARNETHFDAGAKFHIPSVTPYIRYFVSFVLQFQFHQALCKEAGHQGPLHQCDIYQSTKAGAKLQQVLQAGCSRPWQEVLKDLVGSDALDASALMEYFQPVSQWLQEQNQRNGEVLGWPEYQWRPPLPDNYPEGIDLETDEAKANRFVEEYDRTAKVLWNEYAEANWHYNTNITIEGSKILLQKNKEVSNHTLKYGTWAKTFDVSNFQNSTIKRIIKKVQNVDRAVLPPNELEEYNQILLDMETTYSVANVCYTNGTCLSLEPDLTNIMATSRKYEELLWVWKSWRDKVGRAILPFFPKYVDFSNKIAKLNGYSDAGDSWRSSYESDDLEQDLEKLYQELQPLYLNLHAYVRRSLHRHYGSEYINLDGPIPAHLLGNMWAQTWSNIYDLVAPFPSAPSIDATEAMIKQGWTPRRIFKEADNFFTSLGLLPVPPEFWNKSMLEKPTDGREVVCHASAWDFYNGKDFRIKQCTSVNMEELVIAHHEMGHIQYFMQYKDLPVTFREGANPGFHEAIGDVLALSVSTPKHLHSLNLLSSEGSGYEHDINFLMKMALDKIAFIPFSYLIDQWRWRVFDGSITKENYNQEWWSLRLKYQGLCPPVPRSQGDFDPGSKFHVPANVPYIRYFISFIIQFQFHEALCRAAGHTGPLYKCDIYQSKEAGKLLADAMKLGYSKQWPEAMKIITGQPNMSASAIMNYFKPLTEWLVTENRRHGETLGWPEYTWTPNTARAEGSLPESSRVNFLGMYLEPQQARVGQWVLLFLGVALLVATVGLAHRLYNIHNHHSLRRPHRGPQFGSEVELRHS
Nature of the test: Inhibitory activity against angiotensin I converting enzyme. The gist of the method: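 Rat testis enzyme purified to homogeneity, 0.02 pmol/100 µL final, preincubated 15 min at 37 °C with varied inhibitor levels in 50 mM Tris-HCl pH 8.0. N-Cbz-Phe-His-Leu then added to 0.05 mM final and run 15 min. Stopped with 2 M NaOH, His-Leu measured fluorimetrically (ex 365, em 495 nm) against a His-Leu calibration curve. IC50 as mean ± SEM of three independent determinations, each in triplicate.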

The target of test [2] is T2, Neprilysin (Oryctolagus cuniculus, UniProt P08049).
T2 sequence (P08049 whole entry): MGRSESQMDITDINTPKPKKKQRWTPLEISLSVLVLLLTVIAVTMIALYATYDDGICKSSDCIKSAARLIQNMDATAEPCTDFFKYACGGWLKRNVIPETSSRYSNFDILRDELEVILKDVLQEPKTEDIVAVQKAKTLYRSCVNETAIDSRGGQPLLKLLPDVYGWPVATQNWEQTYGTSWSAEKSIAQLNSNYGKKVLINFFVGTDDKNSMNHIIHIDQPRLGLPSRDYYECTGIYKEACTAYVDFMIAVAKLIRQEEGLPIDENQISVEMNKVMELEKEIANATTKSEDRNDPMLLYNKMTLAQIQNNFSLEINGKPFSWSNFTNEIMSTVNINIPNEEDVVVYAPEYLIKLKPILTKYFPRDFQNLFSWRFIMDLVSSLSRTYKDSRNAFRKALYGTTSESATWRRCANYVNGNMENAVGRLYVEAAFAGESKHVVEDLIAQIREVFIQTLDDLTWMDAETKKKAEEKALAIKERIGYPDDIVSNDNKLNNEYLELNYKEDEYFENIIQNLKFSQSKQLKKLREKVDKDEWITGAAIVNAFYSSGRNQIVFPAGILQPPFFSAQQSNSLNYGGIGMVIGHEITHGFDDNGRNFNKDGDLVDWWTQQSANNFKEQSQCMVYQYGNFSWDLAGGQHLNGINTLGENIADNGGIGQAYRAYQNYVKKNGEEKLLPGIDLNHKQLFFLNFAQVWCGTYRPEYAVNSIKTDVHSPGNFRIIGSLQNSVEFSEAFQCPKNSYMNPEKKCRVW
Nature of the test: Inhibitory activity was tested against neutral endopeptidase. The gist of the method:
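Rabbit kidney enzyme purified to homogeneity, 1 pmol/100 µL final, preincubated 15 min at 25 °C with or without rising inhibitor concentrations in 50 mM Tris-HCl pH 7.4. [3H]Tyr-D-Ala2-Leu-enkephalin then added to 20 nM final and run 30 min. Stopped with 0.5 M HCl, tritiated metabolites separated on polystyrene beads. IC50 as mean ± SEM of three independent determinations, each in triplicate.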

On to `C[C@H](NC(=O)[C@H](S)Cc1ccccc1)C(=O)N1CCC[C@H]1C(=O)O`, for which the results for the IC50 in test [1] and in test [2] were 25 nM and 1.3 nM, respectively.
In the same order, the values of `CC[C@H](C)[C@H](S)C(=O)N[C@H](C(=O)N1CCC[C@H]1C(=O)O)C(C)C` are 0.58 nM and 190 nM.
In the same order, the values of `CC[C@H](C)[C@H](S)C(=O)N[C@@H](Cc1ccccc1)C(=O)N[C@@H](Cc1ccc(O)cc1)C(=O)O` are 10 nM and 3.5 nM.
In the same order, the values of `CC(C)(NC(=O)[C@@H](S)CCc1ccccc1)C(=O)N1CCCC1C(=O)O` (stereo partly drawn) are 1.6 nM and 46 nM.
On to `CC(C)[C@H](NC(=O)[C@@H](S)Cc1ccccc1)C(=O)N[C@@H](Cc1ccc(O)cc1)C(=O)O`, for which the values for the IC50 in test [1] and in test [2] were 4 nM and 3.6 nM, respectively.
In the same order, the values of `O=C(O)[C@H](COCc1ccccc1)NC(=O)[C@H](Cc1ccccc1)NC(=O)[C@@H](S)Cc1ccccc1` are 12 nM and 50 nM.
In the same order, the values of `CC(C)[C@H](NC(=O)[C@@H](S)CCc1ccccc1)C(=O)N[C@@H](Cc1ccc(O)cc1)C(=O)O` are 1.6 nM and 10 nM.
In the same order, the values of `C[C@H](NC(=O)[C@@H](S)Cc1ccccc1)C(=O)N1CCCC1` are 150 nM and 22 nM.
`C[C@H](NC(=O)[C@@H](S)Cc1ccccc1)C(=O)O`: the IC50 in test [1] is 40 nM; in test [2], 4 nM.
In the same order, the values of `CC[C@@H](C)[C@H](NC(=O)[C@@H](S)Cc1ccccc1)C(=O)N1CCCC1C(=O)O` (stereo partly drawn) are 1.7 nM and 24 nM.
Take `CC[C@H](C)[C@H](NC(=O)[C@@H](S)C(C)C)C(=O)N1C(C(=O)O)CC2CCCCC21` (stereo partly drawn): the IC50 in test [1] came out at 28 nM; in test [2], 175 nM.
In the same order, the values of `O=C(NC1(C(=O)O)CCCC1)[C@H](Cc1ccccc1)NC(=O)[C@@H](S)Cc1ccccc1` are 30 nM and 45 nM.
In the same order, the values of `C[C@H](NC(=O)[C@@H](S)Cc1ccccc1)C(=O)N1CCC[C@H]1C(=O)O` are 0.3 nM and 3.8 nM.
In the same order, the values of `O=C(O)C1CCCN1C(=O)[C@H](Cc1ccccc1)NC(=O)[C@@H](S)Cc1ccccc1` (stereo partly drawn) are 1.1 nM and 30 nM.
As to `CC[C@H](C)[C@H](S)C(=O)N[C@@H](C)C(=O)N1c2ccccc2CC1C(=O)O` (stereo partly drawn), the IC50 in test [1] is 3.3 nM; in test [2], 180 nM.
In the case of `CC(C)[C@H](NC(=O)[C@@H](S)Cc1ccccc1)C(=O)N1CCCC1C(=O)O` (stereo partly drawn), the results for the IC50 in test [1] and in test [2] were 0.85 nM and 24 nM, respectively.
In the same order, the values of `CC(c1ccccc1)[C@H](S)C(=O)N[C@H](C(=O)N1CCCC[C@H]1C(=O)O)C(C)C` (stereo partly drawn) are 110 nM and 180 nM.
In the same order, the values of `CC[C@@H](C)[C@H](NC(=O)[C@@H](S)C(C)OCc1ccccc1)C(=O)N[C@@H](Cc1ccc(O)cc1)C(=O)O` (stereo partly drawn) are 7.1 nM and 4.1 nM.
In the same order, the values of `C[C@H](NC(=O)[C@@H](S)Cc1ccccc1)C(=O)N1C(C(=O)O)CC2CCCCC21` (stereo partly drawn) are 0.4 nM and 5.3 nM.
As for `CC[C@H](C)[C@H](NC(=O)[C@@H](S)c1ccccc1)C(=O)N[C@@H](Cc1ccc(O)cc1)C(=O)O`, the figures for the IC50 in test [1] and in test [2] were 3.5 nM and 4.5 nM, respectively.
Take `O=C(O)[C@H](Cc1ccccc1)NC(=O)[C@@H](S)Cc1ccccc1`: the IC50 in test [1] turned out to be 44 nM; in test [2], 23 nM.
As for `CC(OCc1ccccc1)[C@H](NC(=O)[C@@H](S)Cc1ccccc1)C(=O)N[C@@H](Cc1ccc(O)cc1)C(=O)O` (stereo partly drawn), the values for the IC50 in test [1] and in test [2] were 34 nM and 100 nM, respectively.
In the same order, the values of `C[C@H](NC(=O)[C@H](Cc1ccccc1)NC(=O)CS)C(=O)O` are 220 nM and 14 nM.
In the same order, the values of `CC(C)C[C@H](NC(=O)[C@@H](S)Cc1ccccc1)C(=O)N[C@@H](Cc1ccc(O)cc1)C(=O)O` are 3 nM and 2.2 nM.
